Results: ChEMBL document CHEMBL3244380, “Preparation and antitumor activity of 1-aryl-3,3-dimethyltriazene derivatives” (1977)

Columns and labels:
Type in all cases: functional
Conditions in all cases: TLX-5, ip, 72 h, route intraperitoneal
[1] = Antitumor activity against mouse TLX5 cells allografted in CBA/LAC mouse assessed as increase in life span at 400 mg/kg, ip from day 3 to 7 from tumor inoculation relative to control
How it was run: (§1)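 TLX5 lymphoma cells implanted subcutaneously in the inguinal region of female CBA/LAC mice. Drug given as a freshly made solution in acetone–arachis oil 10/90 (v:v), intraperitoneally once daily from day 3 to 7 after tumour inoculation. Five animals per dose level, ten controls. Read-out was %ILS over controls, with analysis of variance used for significance.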

[2] = Antitumor activity against mouse TLX5 cells allografted in CBA/LAC mouse assessed as increase in life span at 50 mg/kg, ip from day 3 to 7 from tumor inoculation relative to control; how it was run: as §1
[3] = Antitumor activity against mouse TLX5 cells allografted in CBA/LAC mouse assessed as increase in life span at 25 mg/kg, ip from day 3 to 7 from tumor inoculation relative to control; how it was run: as §1
[4] = Antitumor activity against mouse TLX5 cells allografted in CBA/LAC mouse assessed as increase in life span at 12.5 mg/kg, ip from day 3 to 7 from tumor inoculation relative to control; how it was run: as §1
[5] = Antitumor activity against mouse TLX5 cells allografted in CBA/LAC mouse assessed as increase in life span at 200 mg/kg, ip from day 3 to 7 from tumor inoculation relative to control; how it was run: as §1
[6] = Antitumor activity against mouse TLX5 cells allografted in CBA/LAC mouse assessed as increase in life span at 100 mg/kg, ip from day 3 to 7 from tumor inoculation relative to control; how it was run: as §1
[7] = Antitumor activity against mouse TLX5 cells allografted in CBA/LAC mouse assessed as increase in life span at 40 mg/kg, ip from day 3 to 7 from tumor inoculation relative to control; how it was run: as §1
[8] = Antitumor activity against mouse TLX5 cells allografted in CBA/LAC mouse assessed as increase in life span at 20 mg/kg, ip from day 3 to 7 from tumor inoculation relative to control; how it was run: as §1
[9] = Antitumor activity against mouse TLX5 cells allografted in CBA/LAC mouse assessed as increase in life span at 80 mg/kg, ip from day 3 to 7 from tumor inoculation relative to control; how it was run: as §1
[10] = Antitumor activity against mouse TLX5 cells allografted in CBA/LAC mouse assessed as increase in life span at 160 mg/kg, ip from day 3 to 7 from tumor inoculation relative to control; how it was run: as §1
[11] = Antitumor activity against mouse TLX5 cells allografted in CBA/LAC mouse assessed as increase in life span at 10 mg/kg, ip from day 3 to 7 from tumor inoculation relative to control; how it was run: as §1
[12] = Antitumor activity against mouse TLX5 cells allografted in CBA/LAC mouse assessed as increase in life span at 800 mg/kg, ip from day 3 to 7 from tumor inoculation relative to control; how it was run: as §1
[13] = Antitumor activity against mouse TLX5 cells allografted in CBA/LAC mouse assessed as increase in life span at 6.25 mg/kg, ip from day 3 to 7 from tumor inoculation relative to control; how it was run: as §1
[14] = Antitumor activity against mouse TLX5 cells allografted in CBA/LAC mouse assessed as increase in life span at 3.12 mg/kg, ip from day 3 to 7 from tumor inoculation relative to control; how it was run: as §1
[15] = Antitumor activity against mouse TLX5 cells allografted in CBA/LAC mouse assessed as increase in life span at 5 mg/kg, ip from day 3 to 7 from tumor inoculation relative to control; how it was run: as §1
[16] = Antitumor activity against mouse TLX5 cells allografted in CBA/LAC mouse assessed as increase in life span at 2.5 mg/kg, ip from day 3 to 7 from tumor inoculation relative to control; how it was run: as §1

SMILES	ILS at 400 mg/kg [1]	ILS at 50 mg/kg [2]	ILS at 25 mg/kg [3]	ILS at 12.5 mg/kg [4]	ILS at 200 mg/kg [5]	ILS at 100 mg/kg [6]	ILS at 40 mg/kg [7]	ILS at 20 mg/kg [8]	ILS at 80 mg/kg [9]	ILS at 160 mg/kg [10]	ILS at 10 mg/kg [11]	ILS at 800 mg/kg [12]	ILS at 6.25 mg/kg [13]	ILS at 3.12 mg/kg [14]	ILS at 5 mg/kg [15]	ILS at 2.5 mg/kg [16]
CN(C)/N=N/c1ccc(C(=O)N/N=C/c2ccccc2)cc1	-26%	49%	24%	26%	1.8%	36%	–	–	–	–	–	–	–	–	–	–
CN(C)/N=N/c1ccc(C(=O)NN)cc1	–	–	–	–	–	–	57%	55%	44%	-46%	59%	–	–	–	–	–
COc1ccc(/C=N/NC(=O)c2ccc(/N=N/N(C)C)cc2)c(OC)c1	-33%	48%	19%	1.9%	35%	52%	–	–	–	–	–	–	–	–	–	–
CN(C)/N=N/c1ccc(C(=O)NNC(O)c2ccc([N+](=O)[O-])cc2)cc1 (stereo not drawn)	71%	12%	6.5%	–	83%	74%	–	–	–	–	–	44%	–	–	–	–
CN(C)/N=N/c1ccc(C(=O)N/N=C/c2ccccc2[N+](=O)[O-])cc1	59%	49%	40%	44%	57%	51%	–	–	–	–	–	–	–	–	–	–
CN(C)/N=N/c1ccc(C(=O)Nn2cnnc2)cc1	-14%	47%	32%	-1%	28%	49%	–	–	–	–	–	–	–	–	–	–
CN(C)/N=N/c1ccc(C(=O)N=[N+]=[N-])cc1	–	46%	21%	4.6%	-72%	51%	–	–	–	–	–	–	-1%	–	–	–
CN(C)/N=N/c1ccc(S(=O)(=O)Nn2cnnc2)cc1	14%	0.9%	4.6%	0.9%	16%	4.6%	–	–	–	–	–	–	–	–	–	–
CN(C)/N=N/c1ccc(C(=O)N/N=C/c2ccc(Br)cc2)cc1	-35%	52%	21%	7.6%	60%	52%	–	–	–	–	–	–	–	–	–	–
CN(C)/N=N/c1ccc(S(=O)(=O)N(C)C)cc1	–	9.4%	7.5%	0%	-36%	34%	–	–	–	–	–	–	–	–	–	–
CCOc1ccc(/C=N/NC(=O)c2ccc(/N=N/N(C)C)cc2)cc1	63%	29%	13%	0%	65%	50%	–	–	–	–	–	–	–	–	–	–
CN(C)/N=N/c1ccc(S(=O)(=O)N(CCCl)CCCl)cc1	–	2.9%	0%	-1%	–	-3.7%	–	–	–	–	–	–	-3.7%	-3.7%	–	–
CCNC(=S)NNC(=O)c1ccc(/N=N/N(C)C)cc1	–	18%	16%	-1%	-31%	55%	–	–	–	–	–	–	–	–	–	–
CN(C)/N=N/c1ccc(C(N)=O)cc1	-61%	51%	55%	14%	3.9%	47%	–	–	–	–	–	–	–	–	–	–
CN(C)/N=N/c1ccc(C(=O)N/N=C/c2ccc([N+](=O)[O-])cc2)cc1	20%	8.7%	-1%	-1%	26%	16%	–	–	–	–	–	–	–	–	–	–
CN(C)/N=N/c1ccc(C(=O)N/N=C/c2ccc(I)cc2)cc1	–	40%	15%	11%	-38%	54%	–	–	–	–	–	–	–	–	–	–
CCCNC(=O)NNC(=O)c1ccc(/N=N/N(C)C)cc1	-44%	61%	10%	-1%	49%	44%	–	–	–	–	–	–	–	–	–	–
CCO/C=N/NC(=O)c1ccc(/N=N/N(C)C)cc1	–	43%	30%	13%	–	-27%	–	–	–	–	–	–	–	–	–	–
CCCN(CCC)NC(=O)c1ccc(/N=N/N(C)C)cc1	–	–	–	–	–	–	-32%	20%	–	–	0%	–	–	–	-3.7%	-3.7%
CN(C)/N=N/c1ccc(C(=O)N/N=C/c2ccc(Cl)cc2)cc1	-23%	40%	14%	4.6%	51%	44%	–	–	–	–	–	–	–	–	–	–
